The values below come from ChEMBL document CHEMBL3351346, “Design, synthesis, structure-function relationship, bioconversion, and pharmacokinetic evaluation of ertapenem prodrugs” (J Med Chem, 2014).

Data set [1] is described as follows: Stability in rat plasma assessed as compound remaining at 50 uM at 37 degC after 60 mins by LC-MS/MS method. Conditions: read-out: Stability. The format is ADME, cell-free. Put shortly:
(§1)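 Prodrugs were incubated in rat or human plasma for 60 min. Disappearance of prodrug and concomitant appearance of ertapenem were followed by LC-MS/MS, and in selected cases monoesters from partial hydrolysis were also monitored. Ertapenem itself was incubated the same way as a control.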

The nature of data set [2]: Stability in human plasma assessed as compound remaining at 50 uM at 37 degC after 60 mins by LC-MS/MS method. The conditions noted are these: read-out: Stability. In kind it is ADME, cell-free. Put shortly:
as §1

Data set [3] can be described thus: Stability in pH 2.0 simulated gastric fluid assessed as compound degradation to beta-lactam ring open products at 1 uM after 60 mins by LC-MS/MS method. In kind it is ADME. The conditions noted are these: read-out: Drug degradation. The method in brief:
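Incubation was in simulated gastric fluid (SGF, pH 2.0) for 60 min, with loss to the β-lactam ring-opened product measured by LC-MS/MS.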

Data set [4] can be described thus: Stability in pH 6.5 simulated gastrointestinal fluid assessed as compound remaining at 50 uM after 3 hrs by LC-MS/MS method. In kind it is ADME. The conditions noted are these: read-out: Stability. Put shortly: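 Compounds at 50 μM were incubated in fasted-state simulated intestinal fluid (FaSSIF, pH 6.5) for over 3 h. Percent remaining was determined by LC-MS/MS.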

Data set [5] in a line: Stability in pH 7.4 phosphate buffer assessed as compound remaining at 50 uM after 3 hrs by LC-MS/MS method. In kind it is physicochemical. Conditions: read-out: Stability.
Data set [6] is described as follows: AUC (0 to 8 hrs) in fasted Sprague-Dawley rat at 1 mg/kg, iv by LC-MS/MS method. More on the design: time < 8 hr, dose 1 mg/kg, route intravenous. The conditions noted are these: plasma. In kind it is ADME, organism-based.
Data set [7] relates to Rattus norvegicus. In words: AUC (0 to 8 hrs) in fasted Sprague-Dawley rat assessed as ertapenem level at 10 mg/kg dosed through intraduodenal route by LC-MS/MS method. Also noted: time < 8 hr, dose 10 mg/kg, route intraduodenal. The conditions noted are these: in vivo, other. The format is ADME, organism-based, Plasma. The method in brief:
(§2)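 Prodrugs were given intraduodenally to bypass stomach acid. Plasma was sampled at intervals over 8 h, and parent prodrug, the two monoester metabolites and ertapenem were quantified by LC-MS/MS. The lower limit of quantitation was 5 nM. AUC(0–8) was used, and it differed from AUC(0–∞) by ±20%. Vehicles were 30% Captisol or 0.5% methylcellulose, as solution or suspension depending on compound.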

Data set [8] has as its system Rattus norvegicus. The experiment in a line: Oral bioavailability in fasted Sprague-Dawley rat assessed as ertapenem level at 10 mg/kg dosed through intraduodenal route by LC-MS/MS method. The format is ADME, organism-based. The conditions noted are these: in vivo. Put shortly: (§3)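 After intraduodenal dosing, plasma over 8 h was analysed by LC-MS/MS. Bioavailability was calculated as dose-normalized AUC of ertapenem formed from the prodrug divided by dose-normalized AUC of ertapenem dosed iv. Vehicle was 30% Captisol or 0.5% methylcellulose.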

Data set [9] concerns Rattus norvegicus. In words: Oral bioavailability in fasted Sprague-Dawley rat assessed as ertapenem and monoetser metabolites level at 10 mg/kg dosed through intraduodenal route by LC-MS/MS method. The format is ADME, organism-based. Conditions: in vivo. The method in brief: (§4)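 Total absorption followed intraduodenal dosing with LC-MS/MS of plasma over 8 h. It was calculated as the combined dose-normalized AUC of circulating parent prodrug, ertapenem and two monoesters, divided by dose-normalized AUC of ertapenem given iv. Vehicle was 30% Captisol or 0.5% methylcellulose.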

Data set [10] concerns Canis familiaris. The experiment in a line: AUC (0 to 8 hrs) in fasted Beagle dog assessed as ertapenem level at 10 mg/kg dosed through intraduodenal route by LC-MS/MS method. The format is ADME, organism-based, Canis lupus familiaris, Plasma. Also noted: time < 8 hr, dose 10 mg/kg, route intraduodenal. Conditions: in vivo, other. Put shortly: as §2
Data set [11] deals with Canis familiaris. The experiment in a line: AUC (0 to 8 hrs) in fasted Beagle dog assessed as ertapenem level at 1 mg/kg, iv by LC-MS/MS method. More on the design: time < 8 hr, dose 1 mg/kg, route intravenous. In kind it is ADME, organism-based, Canis lupus familiaris, Plasma. Conditions: in vivo.
A short description of data set [12]: AUC (0 to 8 hrs) in fasted Sprague-Dawley rat at 10 mg/kg dosed through intraduodenal route by LC-MS/MS method. More on the design: time < 8 hr, dose 10 mg/kg, route intraduodenal. The conditions noted are these: Sprague-Dawley, plasma. In kind it is ADME, organism-based, Plasma. Put shortly: as §2
Data set [13] can be described thus: AUC (0 to 8 hrs) in fasted Beagle dog at 6.18 mg/kg dosed through intraduodenal route by LC-MS/MS method. More on the design: time < 8 hr, dose 6.18 mg/kg, route intraduodenal. Conditions: plasma. The format is ADME, organism-based, Canis lupus familiaris. Put shortly:
as §2

Data set [14] concerns Canis familiaris. The experiment in a line: AUC (0 to 8 hrs) in fasted Beagle dog assessed as ertapenem level at 6.18 mg/kg dosed through intraduodenal route by LC-MS/MS method. In kind it is ADME, organism-based, Canis lupus familiaris, Plasma. Also noted: time < 8 hr, dose 6.18 mg/kg, route intraduodenal. Conditions: in vivo, other. Put shortly:
as §2

The subject of data set [15] is Canis familiaris. In words: AUC (0 to 8 hrs) in fasted Beagle dog assessed as 8-OH, C-3 ester level at 6.18 mg/kg dosed through intraduodenal route by LC-MS/MS method. In kind it is ADME, organism-based, Canis lupus familiaris, Plasma. Also noted: time < 8 hr, dose 6.18 mg/kg, route intraduodenal. The conditions noted are these: in vivo, other. Put shortly:
as §2

The subject of data set [16] is Canis familiaris. The experiment in a line: AUC (0 to 8 hrs) in fasted Beagle dog assessed as 8-OH, benzoate ester level at 6.18 mg/kg dosed through intraduodenal route by LC-MS/MS method. Conditions: in vivo, other. More on the design: time < 8 hr, dose 6.18 mg/kg, route intraduodenal. The format is ADME, organism-based, Canis lupus familiaris, Plasma. Put shortly:
as §2

The test system of data set [17] is Canis familiaris. In words: Oral bioavailability in fasted Beagle dog assessed as ertapenem level at 6.18 mg/kg dosed through intraduodenal route by LC-MS/MS method. In kind it is ADME, organism-based, Canis lupus familiaris. Conditions: in vivo. The method in brief:
as §3

In data set [18] the test system is Canis familiaris. The experiment in a line: Oral bioavailability in fasted Beagle dog assessed as assessed as ertapenem and monoetser metabolites level at 6.18 mg/kg dosed through intraduodenal route by LC-MS/MS method. The format is ADME, organism-based, Canis lupus familiaris. Conditions: in vivo. Put shortly:
as §4

The nature of data set [19]: Oral drug absorption in fasted Beagle dog at 6.18 mg/kg dosed through intraduodenal route by LC-MS/MS method. In kind it is ADME, organism-based, Canis lupus familiaris. The conditions noted are these: in vivo. Also noted: dose 6.18 mg/kg, route intraduodenal. Put shortly: as §4
Data set [20] can be described thus: AUC (0 to 8 hrs) in fasted Beagle dog at 10 mg/kg dosed through intraduodenal route by LC-MS/MS method. In kind it is ADME, organism-based, Canis lupus familiaris, Plasma. More on the design: time < 8 hr, dose 10 mg/kg, route intraduodenal. Conditions: Beagle, plasma. The method in brief: as §2
For data set [21], the system named is Canis familiaris. In words: AUC (0 to 8 hrs) in fasted Beagle dog assessed as 8-OH, C-3 ester level at 10 mg/kg dosed through intraduodenal route by LC-MS/MS method. In kind it is ADME, organism-based, Canis lupus familiaris, Plasma. More on the design: time < 8 hr, dose 10 mg/kg, route intraduodenal. The conditions noted are these: in vivo, other, BLD = below limit of detection. The method in brief: as §2

The subject of data set [22] is Canis familiaris. In words: Oral bioavailability in fasted Beagle dog assessed as ertapenem level at 10 mg/kg dosed through intraduodenal route by LC-MS/MS method. In kind it is ADME, organism-based, Canis lupus familiaris. The conditions noted are these: in vivo, BLD = below limit of detection. The method in brief:
as §3

The test system of data set [23] is Canis familiaris. In words: Oral bioavailability in fasted Beagle dog assessed as assessed as ertapenem and monoetser metabolites level at 10 mg/kg dosed through intraduodenal route by LC-MS/MS method. In kind it is ADME, organism-based, Canis lupus familiaris. The conditions noted are these: in vivo. The method in brief: as §4
Data set [24] in a line: Oral drug absorption in fasted Beagle dog at 10 mg/kg dosed through intraduodenal route by LC-MS/MS method. More on the design: dose 10 mg/kg, route intraduodenal. The format is ADME, organism-based, Canis lupus familiaris. The conditions noted are these: in vivo. Put shortly: as §4

The AUC(0-t) is the area under the concentration-time curve up to a stated or last time point. Higher therefore signals high exposure. By AUC is commonly meant the area under the concentration-time curve, a measure of exposure. In the case of `C[C@@H](O)[C@H]1C(=O)N2C(C(=O)[O-])=C(S[C@@H]3CN[C@H](C(=O)Nc4cccc(C(=O)O)c4)C3)[C@H](C)[C@H]12.O.[Na+]`, the remaining at 1 h, 50 µM in data set [1] and in data set [2] was 100% in each case. Further, the degraded at 1 h, 1 µM in data set [3] was > 25%. In addition, the remaining at 3 h, 50 µM in data set [4] and in [5] was > 95% throughout. This compound gave an exposure AUC(0-t) at 8 h in data set [6] of 7.8 µM·h. The AUC is 0.5 µM·h in the data set on Rattus norvegicus [7], 1.4 µM·h in the data set with Canis familiaris [10] and 8.9 µM·h with Canis familiaris [11]. Further, the F in the data set with Rattus norvegicus [8] and in the data set with Rattus norvegicus [9] was 0.7% each time.

As to `CC(C)OC(=O)C1=C(S[C@@H]2CN[C@H](C(=O)Nc3cccc(C(=O)OC(C)C)c3)C2)[C@H](C)[C@@H]2[C@@H]([C@@H](C)O)C(=O)N12`, the figures for the remaining at 1 h, 50 µM in data set [1] and in [2] were 0% and 16%, respectively. Moreover, the degraded at 1 h, 1 µM in data set [3] is > 25%. The remaining at 3 h, 50 µM in data set [4] and in data set [5] was > 95% each time. Also, the results for the AUC(0-t) at 8 h in data set [12] and in data set [13] were 0.09 µM·h and 1.6 µM·h, respectively. Further, the AUC is < 0.1 µM·h with Rattus norvegicus [7], 0.2 µM·h in the data set on Canis familiaris [14], 0.2 µM·h in the data set on Canis familiaris [15] and 0.3 µM·h in the data set on Canis familiaris [16]. Also, the F with Rattus norvegicus [8] is reported as < 0.1%; in the data set with Rattus norvegicus [9] it was 0.1%; in the data set with Canis familiaris [17], 0.5%; in the data set with Canis familiaris [18] it was 5.1%. In data set [19], the Fa turned out to be 5.1%.

For the compound `CC(C)CCC[C@@H](C)[C@H]1CC[C@H]2[C@@H]3CC=C4C[C@@H](OC(=O)COC(=O)c5cccc(NC(=O)[C@@H]6C[C@H](SC7=C(C(=O)OCC(F)(F)F)N8C(=O)[C@H]([C@@H](C)O)[C@H]8[C@H]7C)CN6)c5)CC[C@]4(C)[C@H]3CC[C@]12C`, the remaining at 1 h, 50 µM stood at 97% in data set [1] and 92% in data set [2]. For the same compound, the degraded at 1 h, 1 µM in data set [3] is > 25%. Moreover, the remaining at 3 h, 50 µM in data set [4] and in data set [5] was > 95% each time. Moreover, in data set [20], the AUC(0-t) at 8 h was < 0.1 µM·h. The exposure (AUC) entry in the data set on Canis familiaris [10] (BLD = below limit of detection) and in the data set on Canis familiaris [21] was “BLD” throughout. Moreover, the F entry is reported as “BLD” in the data set with Canis familiaris [22] and 0.1% in the data set on Canis familiaris [23]. Further, the Fa in data set [24] was < 0.1%.
